Screens (PubChem)
In the library only some 4.2% were active in any assay of this set; here they are far more common.
SKKanGAS inh – inhibitors of SKKanGAS S. pyogenes growth in kanamycin (SK-promoter or general growth effect). hit rate 1.3% among 300,000. inhibition, % at 7.5 µM. BacTiter-Glo, 6 h. AID 1662;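 active = mean replicate score, as percent of positive control median, at least 50; inconclusive = mean below 50 but one replicate at or above 50; inactive = mean and every replicate below 50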;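 also: strain carries kanamycin resistance gene driven by streptokinase promoter and grows in 40 µg/ml kanamycin; loss of luminescence reflects streptokinase promoter inhibition or plain growth inhibition; 0% = median of DMSO wells and 100% = positive control at its reference dose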
Insulin prom up – MIN6 insulin promoter up-regulation; MIN6 insulin promoter-GFP reporter, high-content imaging; hits give high values; hit rate 0.3% among 190,000; z-score at 5 µM;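 active = z-score above 3 at 5 µM with at least 500 cells counted in the well; inconclusive = wells under 500 cells, flagged as cytotoxic or low count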
Cl transport mod – modulates chloride dependent transport by human KCC2 | Q9H2X9 | KCC2 cells, thallium flux FluoZin-2 fluorescence | B-score of Tl+ flux slope (higher = more flux/activation; lower = inhibition) at 10 µM | hit rate 2.2% among 190,000 | AID 1456;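 active = thallium flux slope and its plate-corrected score both differing from the plate sample mean at a set confidence after two filtering rounds, in either direction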;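 also: slope of fluorescence scaled to starting intensity during 10 to 20 s after thallium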
Target sequence (Q9H2X9 whole entry, looked up): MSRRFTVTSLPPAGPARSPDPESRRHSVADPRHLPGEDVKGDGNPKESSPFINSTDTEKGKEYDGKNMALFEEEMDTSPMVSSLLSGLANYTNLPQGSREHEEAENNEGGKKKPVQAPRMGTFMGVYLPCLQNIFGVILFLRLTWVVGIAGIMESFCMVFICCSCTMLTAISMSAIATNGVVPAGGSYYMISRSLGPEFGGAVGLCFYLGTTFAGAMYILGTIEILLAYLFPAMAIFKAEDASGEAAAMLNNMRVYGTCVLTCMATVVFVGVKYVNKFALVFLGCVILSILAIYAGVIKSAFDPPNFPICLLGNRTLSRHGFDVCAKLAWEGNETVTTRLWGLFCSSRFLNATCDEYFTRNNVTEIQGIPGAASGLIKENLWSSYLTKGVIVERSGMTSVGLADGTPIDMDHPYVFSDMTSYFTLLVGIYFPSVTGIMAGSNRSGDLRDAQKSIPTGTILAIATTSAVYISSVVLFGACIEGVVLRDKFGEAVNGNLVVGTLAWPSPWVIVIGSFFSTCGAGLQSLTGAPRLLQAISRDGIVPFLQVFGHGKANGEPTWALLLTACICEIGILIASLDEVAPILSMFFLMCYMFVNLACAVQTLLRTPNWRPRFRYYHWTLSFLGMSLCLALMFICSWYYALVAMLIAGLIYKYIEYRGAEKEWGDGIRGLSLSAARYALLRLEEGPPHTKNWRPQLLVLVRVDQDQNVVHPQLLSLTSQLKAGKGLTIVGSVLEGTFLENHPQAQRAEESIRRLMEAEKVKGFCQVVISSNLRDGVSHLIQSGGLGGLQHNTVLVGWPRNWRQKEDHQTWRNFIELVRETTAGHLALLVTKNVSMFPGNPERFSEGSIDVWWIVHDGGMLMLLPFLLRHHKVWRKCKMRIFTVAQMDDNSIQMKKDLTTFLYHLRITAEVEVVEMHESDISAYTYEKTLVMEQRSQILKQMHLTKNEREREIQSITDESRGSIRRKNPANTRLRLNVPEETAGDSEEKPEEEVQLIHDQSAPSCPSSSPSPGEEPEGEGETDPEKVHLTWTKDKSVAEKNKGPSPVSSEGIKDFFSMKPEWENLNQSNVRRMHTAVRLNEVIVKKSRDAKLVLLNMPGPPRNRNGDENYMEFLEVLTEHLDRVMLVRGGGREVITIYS
Rad51 HR inh – Rad51 (human) homologous recombination inhibition | Q06609 | hRad51 DNA strand exchange, fluorescence dequenching | inhibition, % at 10 µM | hit rate 0.085% among 200,000;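 active = inhibition above 40% at the single screening dose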;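 also: 0% = DMSO control wells and 100% = blanks with heterologous ssDNA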
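Material: human Rad51–ssDNA filaments; Probe or stimulus: labelled 47-mer dsDNA for strand exchange; Doses: single 10 µM dose; Incubation: 37 °C 15-min filament assembly, 30-min compound preincubation, 15-min exchange; Technique: FRET fluorescence dequenching, excitation 485 nm, emission 520 nm; Measure: Fluorescence-based percent inhibition, control- and blank-normalised; Benchmarks: plate control and blank wells.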
Autophagy HCS – alters autophagy in cells; calls only at 10 µM (by protocol); AID 463193; hit rate 0.98% among 190,000; MEF GFP-LC3 puncta imaging; test concentration mostly 10 µM;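 active = percentage of spot-positive cells more than 3 SD above its plate mean, without a fluorescence outlier flag or 80% toxicity; inconclusive = no clear call, values can overlap the other calls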;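 also: spot-positive cell cutoff set from DMSO-treated cells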
WT yeast gro inh – growth inhibition of WT yeast, mitochondrial fusion screen. mitochondrial fusion phenotypic screen, WT strain. inhibition, % at 10 µM. hit rate 2.1% among 190,000. AID 1362; in the data active = inhibition above about 58%; tested in S. cerevisiae
KCC2 secondary – KCC2 (human) modulation, secondary assay; hit rate 15% among 3,700; normalised thallium flux (F/F0 slope) at 10 µM; shares compounds with Cl transport mod; HEK293-KCC2, thallium flux, FluoZin2 fluorescence; hits give high values;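 active = thallium flux slope above the same plate's solvent-only control mean plus 3 SD; inconclusive = the two replicate wells disagree; inactive = no significant difference from solvent-only control wells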
KCC2 bumet counter – bumetanide-insensitive thallium flux in KCC2 cells with ouabain, counter-screen. shares compounds with Cl transport mod. normalized thallium flux at 10 µM. hit rate 49% among 3,700. HEK293-KCC2 + bumetanide/ouabain, thallium flux FluoZin2; hits give high values;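 active = thallium entry rate above the same plate's blocked-transporter control wells by more than 3 SD; inconclusive = the two repeat wells disagree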;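 also: raw slope of fluorescence over initial fluorescence between 10 and 20 s after thallium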
KCC2 secondary2 – confirmation of human KCC2 transport modulators | shares compounds with Cl transport mod | HEK293-KCC2, thallium flux FluoZin2 fluorescence; actives lie on both sides; F/F0 rise rate, 10–20 s post-thallium | normalized thallium flux at 10 µM | hit rate 23% among 3,700 | AID 1715;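 active = thallium flux slope more than 3 SD above or below the plate's solvent-only control mean, mostly below; inconclusive = the two repeat wells disagreed; inactive = no significant shift from solvent-only controls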;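 also: raw slope with 0.1% DMSO as baseline and bumetanide as block control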
HEK293 Tl flux – acts in parental HEK cells, KCC2 counter-screen | shares compounds with Cl transport mod | HEK293 parental cells, thallium flux FluoZin2, ouabain; baseline-ratio fluorescence slope, 10–20 s after thallium | thallium flux rate (normalised fluorescence) at 10 µM | hit rate 46% among 3,700;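 active = thallium flux rate significantly above the same plate's solvent-only control wells, beyond their mean plus 3 SD; inconclusive = the two replicate wells gave conflicting results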
KCC2 retest ouab – modulates human KCC2 on retest with ouabain | HEK293-KCC2, thallium flux FluoZin2 fluorescence; bidirectional: low = inhibitor, high = activator | raw Tl+ flux slope (below DMSO = inhibition, above = activation) at 10 µM | shares compounds with Cl transport mod | hit rate 48% among 3,700;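 active = thallium flux slope beyond 3 SD from same-plate DMSO control mean in most replicates, usually higher, sometimes lower; inconclusive = repeat tests gave conflicting results; inactive = no significant difference from controls in most replicates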;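 also: slope of initial-normalized fluorescence between seconds 10 and 20 after thallium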
HEK counter2 – parental HEK flux effect, counter-screen 2. shares compounds with Cl transport mod. HEK293 parental, thallium flux FluoZin-2 fluorescence slope. thallium flux slope at 10 µM. hit rate 33% among 3,700;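 active = thallium flux slope above the same plate's solvent-control mean plus 3 SD in both duplicate wells; inconclusive = duplicate wells that disagreed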;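 also: run without ouabain in cells lacking the KCC2 cotransporter; slope of fluorescence scaled to its starting value between 10 and 20 s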
Numbers without * were called inactive; i = inactive; ? = inconclusive; / = not tested or not shown.

SMILES	SKKanGAS inh	Insulin prom up	Cl transport mod	Rad51 HR inh	Autophagy HCS	WT yeast gro inh	KCC2 secondary	KCC2 bumet counter	KCC2 secondary2	HEK293 Tl flux	KCC2 retest ouab	HEK counter2
NC(=O)c1nn(CC(=O)Nc2ccc3c(c2)OCO3)cc1[N+](=O)[O-]	/	-0.42	1.2	7	i	-3	/	/	/	/	/	/
Cc1ccc(NC(=O)CN(C)S(=O)(=O)c2cccc3cccnc23)cc1	-4	-0.42	-0.75	3	i	7	/	/	/	/	/	/
COc1ccc(C(=O)NC(=S)N(C)Cc2ccccc2)cc1Br	-25	0.71	11*	2	i	-5	0.0079	0.019*	0.037	0.022*	0.044*	0.016*
COc1ccc(/C=C/C(=O)NC(=S)N2CCSCC2)cc1	-17	-0.55	8.7*	6	i	16	0.018	0.034*	0.035	0.016*	0.025*	0.017*
COc1ccccc1C1CC(c2ccc(Cl)cc2)Nc2nc(N)nn21 (centres undefined)	0	-0.8	0.037	-4	i	11	/	/	/	/	/	/
O=C(CCn1c(=S)oc2ccccc21)Nc1cc([N+](=O)[O-])ccc1F	4	/	/	/	/	/	/	/	/	/	/	/
CC1CCCCN1C(=O)CSc1nnc(-c2c[nH]c3ccccc23)o1 (centres undefined)	-11	0.73	-3.3*	1	i	-11	0.018	0.0048	0.023*	0.0074	0.015	0.01
COc1ccc(OC)c(-c2nc(CN3CCCCC3c3cccnc3)c(C)o2)c1 (centres undefined)	5	/	-0.97	8	i	4	/	/	/	/	/	/
O=C(NCCc1ccccc1)c1noc2c1CCCCC2	/	-0.74	/	/	i	0	0.0078	0.0067	?	0.0078	0.019*	0.01
Cc1ccc(S(=O)(=O)N(Cc2ccc([N+](=O)[O-])cc2)C(=O)N2CCN(C)CC2)cc1	1	/	/	/	/	/	/	/	/	/	/	/
COc1ccccc1/C=C/C=N/n1c(-c2ccc(F)cc2)n[nH]c1=S	1	1.2	5.3*	-4	/	/	0.01	0.015*	0.034	0.011*	0.023	0.011
Cc1ccc(C)c(N2CCN(C(=O)CCCn3c(=S)[nH]c4cc5c(cc4c3=O)OCO5)CC2)c1	34	-0.74	3.4*	-3	i	40	0.0058	0.016*	0.03	0.01*	?	0.012
O=C(Cn1cnc2ccccc2c1=O)Nc1nnc(SCc2ccccc2)s1	-2	-0.4	/	7	i	-10	0.0089	0.0067	0.029	0.009*	0.021	?
Cc1cccc(-c2nc(=S)c3c(o2)CCCC3)c1	-1	0.74	53*	/	i	/	0.015*	0.03*	0.028	0.015*	?	?
CC(C)c1nnc(NC(=O)c2cccnc2)s1	-5	0.85	7.8*	9	i	10	0.016	0.0051	0.027	0.0073	0.016	0.011
O=C(CSc1nnnn1-c1ccccc1)CSc1nnnn1-c1ccccc1	-15	-0.11	/	-1	i	8	0.0071	0.0046	0.028	?	0.026*	0.0098
CSc1cccc(NC(=O)C2CCN(S(=O)(=O)c3ccc(F)cc3)CC2)c1	-1	2.6	/	-4	i	19	0.0077	0.0053	0.034	0.0044	?	0.01
CN1c2ccccc2Oc2nnc(Cl)cc21	11	0.19	0.14	1	i	-26	/	/	/	/	/	/
COn1cnnc1-c1ccccc1	7	2.2	/	6	i	6	0.0065	0.0046	0.031	0.0076	0.018	0.01
Cc1ccc(C(c2nnnn2CCc2ccccc2)N2CCSCC2)cc1 (centres undefined)	-2	0.56	-3.5	/	i	29	/	/	/	/	/	/
COc1ccc(-c2cc(C)nc(SCc3cccc(C(=O)O)c3)n2)cc1	12	0.08	-4.8*	3	i	4	0.011	0.013*	0.034	0.009*	0.023	?
Cc1cc(/C=N/Nc2ccc([N+](=O)[O-])cn2)c(C)n1-c1ccc(C(=O)O)cc1	10	-0.72	/	-19	i	6	/	/	/	/	/	/
COc1ccc(NC(=S)NNC(=O)c2ccco2)c(OC)c1	-2	/	/	/	/	/	/	/	/	/	/	/
CCc1nnc(NC(=O)CCNC(=O)c2ccco2)s1	-1	/	/	/	/	/	/	/	/	/	/	/
O=C(Nc1ccn(Cc2ccccc2F)n1)c1ccc(COc2cc(Cl)ccc2Cl)o1	21	0.21	1.1	-1	i	-2	/	/	/	/	/	/
SMILES	SKKanGAS inh	Insulin prom up	Cl transport mod	Rad51 HR inh	Autophagy HCS	WT yeast gro inh	KCC2 secondary	KCC2 bumet counter	KCC2 secondary2	HEK293 Tl flux	KCC2 retest ouab	HEK counter2
CC(C1CC1)N(Cc1ccccc1)C(=S)Nc1ccccc1 (centres undefined)	-11	-0.57	-0.75	4	i	21	/	/	/	/	/	/
O=C(CSc1nnc(SCC(=O)c2ccco2)s1)c1ccco1	13	1.1	-1.3	-1	i	10	/	/	/	/	/	/
CCCCNC(=O)COC(=O)CCC(=O)c1ccc(Cl)cc1	-8	-0.3	0.22	-31	i	0	/	/	/	/	/	/
Nc1c(C(=O)O)sc2nc(-c3ccccc3)c3c(c12)CCCC3	/	0.06	2.5	-5	i	10	/	/	/	/	/	/
O=c1[nH]c2ccccc2[n+]([O-])c1-c1ccccc1	10	0.37	0.47	0	i	-1	/	/	/	/	/	/
c1ccc(C[n+]2c(-c3ccccc3)csc2Nc2ccccc2)cc1	1	0.45	0.5	5	i	10	/	/	/	/	/	/
CC1CCN(CCCNC(=O)c2ccc3c(Cl)c4c(nc3c2)CCCC4)CC1	-2	1.7	-0.16	18	/	/	/	/	/	/	/	/
O=C(NNC(=O)C1CC(c2cccnc2)=NO1)Nc1ccccc1F (centres undefined)	-3	-0.64	-0.043	22	i	-9	/	/	/	/	/	/
COc1cc(OC)cc(C(C(=O)NCc2ccccc2)N(Cc2ccco2)C(=O)c2ccno2)c1 (centres undefined)	-4	0.29	-2.8*	0	i	14	0.0067	0.0039	0.032	0.0069	0.019	0.011
COc1ccc(OC)c(NC(=O)c2cccc(NC(=O)c3ccccc3C(=O)O)c2)c1	4	/	/	/	/	/	/	/	/	/	/	/
CCCCCn1c(N2CCC(Cc3ccccc3)CC2)nc2c1c(=O)[nH]c(=O)n2C	93*	/	-5.5*	-1	i	88*	0.0082	0.0044	0.032	0.0062	0.021	0.01
O=C(CSCc1ccc(Cl)cc1)Nc1ccccc1O	-19	-1.2	0.11	5	i	20	/	/	/	/	/	/
CCCCNC(=O)Nc1nnc(C(C)(C)C)s1	5	0.95	1.4	-12	/	/	/	/	/	/	/	/
COc1ccc(O)c(C(=O)CC(=O)c2ccccc2C)c1	60*	-0.05	29*	-27	i	37	0.0054	0.025*	?	0.018*	0.031*	0.022*
